Data: ChEMBL document CHEMBL4024790 (J Med Chem, 2018)
Active and inactive are the calls of the source. No cut-off for these calls is given here.

Key:
[1] = molecular target: T1, Cytochrome P450 1A2 (Homo sapiens, UniProt P05177); test: Inhibition of recombinant human CYP1A2; type: ADME; conditions: recombinant enzyme
T1 sequence (P05177 whole entry): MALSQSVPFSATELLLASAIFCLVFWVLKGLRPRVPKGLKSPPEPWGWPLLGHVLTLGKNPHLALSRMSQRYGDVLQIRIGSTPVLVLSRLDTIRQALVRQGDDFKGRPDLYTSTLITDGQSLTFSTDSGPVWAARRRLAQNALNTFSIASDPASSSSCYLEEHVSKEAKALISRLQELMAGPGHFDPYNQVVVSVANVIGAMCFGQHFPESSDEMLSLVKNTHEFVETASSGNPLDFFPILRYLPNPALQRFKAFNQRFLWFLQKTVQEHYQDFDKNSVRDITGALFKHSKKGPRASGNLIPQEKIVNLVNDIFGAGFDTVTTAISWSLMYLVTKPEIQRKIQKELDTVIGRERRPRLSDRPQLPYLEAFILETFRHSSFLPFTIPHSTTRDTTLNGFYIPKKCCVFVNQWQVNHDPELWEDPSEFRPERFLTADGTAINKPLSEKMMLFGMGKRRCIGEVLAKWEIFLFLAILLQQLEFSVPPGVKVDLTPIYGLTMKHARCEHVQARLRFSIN

[2] = species on record: Mus musculus; test: Increase in cGMP level in CD-1 mouse brain cortex assessed per nM of unbound brain concentration by immunoassay; type: functional
Procedure, shortened: (§1)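 CD-1 mice dosed SC (solution in 20% SBE-β-CD with 2 molar equivalents 1N HCl, 1 mL/kg); euthanized by focused microwave irradiation of brain; cortex, striatum, hippocampus homogenized in 0.5 N HCl, centrifuged; cyclic nucleotides in supernatant by enzyme immunoassay. Unbound brain exposure from satellite animals; dose-response and time-course data combined with linear model; one-way ANOVA with Fisher's PLSD.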

[3] = Drug metabolism in rat hepatocytes assessed as 1-(7-methyl-5-(1-methyl-5-(5-(trifluoromethyl)pyridin-2-yl)-1H-pyrazol-4-yl)imidazo[1,5-f][1,2,4]triazin-4-yl)azetidin-3-ol formation at 1 to 50 uM after 1 hr by LC-MS/MS analysis; type: ADME, cell-based, Hepatocyte
Procedure, shortened: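 Rat, dog or human liver microsomes or hepatocytes (P450 0.35–0.5 µM final) incubated with compound at 1, 10 or 50 µM in 100 mM phosphate buffer with 1 mM NADP regenerating system, 37°C for 1 h; quenched with 4 volumes acetonitrile, centrifuged, supernatant evaporated, reconstituted in 5% aqueous acetonitrile and analysed by reversed-phase LC.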

[4] = Ratio of unbound brain concentration to unbound plasma concentration in po dosed beagle dog; type: ADME, organism-based, Canis lupus familiaris; conditions: brain and plasma, read-out: K(p,uu,brain)
Procedure, shortened: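 Compound given sc to mice, iv and/or sc to rats, po to dogs and sc to monkeys; sc doses as a solution in 20% SBE-BCD + 2 molar equiv 1N HCl. Plasma, whole brain and CSF taken at matched times from 2 min to 24 h and quantified by LC-MS/MS. Fraction unbound in plasma and brain homogenate (diluted 4-fold, dilution factor 5 applied) by 6 h equilibrium dialysis against phosphate buffer at 37°C.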

[5] = system: Mus musculus; test: In vivo effect on phosphorylated CREB level in CD-1 mouse brain cortex by immunoassay; type: functional, organism-based
[6] = molecular target: T2, cGMP-dependent 3',5'-cyclic phosphodiesterase (Rattus norvegicus, UniProt Q01062); test: Displacement of radiolabeled 4-(azetidin-1-yl)-3-[5-[4-(trifluoromethyl)phenyl]-1H-pyrazol-4-yl]-1-(tritritiomethyl)pyrazolo[3,4-d]pyrimidine from PDE2A in rat striatal membranes after 30 mins by liquid scintillation counting method; type: cell membranes, Striatum, Membrane
T2 sequence (Q01062 whole entry): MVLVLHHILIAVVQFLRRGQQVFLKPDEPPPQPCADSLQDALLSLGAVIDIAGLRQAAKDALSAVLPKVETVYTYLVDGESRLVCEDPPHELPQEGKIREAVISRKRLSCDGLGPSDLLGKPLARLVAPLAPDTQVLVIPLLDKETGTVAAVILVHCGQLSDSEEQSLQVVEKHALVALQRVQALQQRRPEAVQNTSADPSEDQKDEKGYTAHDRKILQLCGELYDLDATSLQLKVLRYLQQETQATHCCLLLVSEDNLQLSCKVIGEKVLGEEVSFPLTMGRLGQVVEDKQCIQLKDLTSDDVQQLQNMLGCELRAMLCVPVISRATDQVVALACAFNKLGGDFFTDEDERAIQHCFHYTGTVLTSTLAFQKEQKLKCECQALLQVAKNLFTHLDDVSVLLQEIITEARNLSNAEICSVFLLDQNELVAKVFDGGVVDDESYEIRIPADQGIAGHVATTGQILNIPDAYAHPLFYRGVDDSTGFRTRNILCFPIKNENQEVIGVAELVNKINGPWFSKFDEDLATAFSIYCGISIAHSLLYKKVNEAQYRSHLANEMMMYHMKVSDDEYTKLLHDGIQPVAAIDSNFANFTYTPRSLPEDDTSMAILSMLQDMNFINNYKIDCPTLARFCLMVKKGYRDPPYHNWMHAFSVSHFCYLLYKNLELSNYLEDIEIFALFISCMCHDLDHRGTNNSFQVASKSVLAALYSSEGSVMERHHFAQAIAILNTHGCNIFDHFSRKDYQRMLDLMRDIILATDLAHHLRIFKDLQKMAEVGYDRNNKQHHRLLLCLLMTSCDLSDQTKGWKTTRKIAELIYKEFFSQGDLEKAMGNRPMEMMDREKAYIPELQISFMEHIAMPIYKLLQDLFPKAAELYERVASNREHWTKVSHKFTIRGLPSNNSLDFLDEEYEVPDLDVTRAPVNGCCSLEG

[7] = Volume of distribution at steady state in beagle dog at 0.3 mg/kg, iv by LC-MS/MS analysis; type: ADME, organism-based, Canis lupus familiaris; conditions: in vivo, read-out: Vdss
Procedure, shortened: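 Beagle dogs got a single IV dose as a solution in 20% (w/v) sulfobutyl ether β-cyclodextrin with hydrochloric acid, at 0.4 mL/kg. Blood was drawn into K3EDTA via carotid artery cannula at set times from 2 min to 24 h. Plasma was acetonitrile-precipitated with internal standard and measured by LC-MS/MS with positive electrospray, standard curve 0.61 to 1250 ng/mL.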

[8] = species on record: Mus musculus; test: Increase in cGMP level in CD-1 mouse brain cortex by immunoassay; type: functional; procedure, shortened: as §1
[9] = species on record: Mus musculus; test: Increase in cGMP level in CD-1 mouse brain striatum assessed per nM of unbound brain concentration by immunoassay; type: functional
Procedure, shortened: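 CD-1 mice given compound; brains fixed by focused microwave irradiation, and cortex, striatum and hippocampus dissected and homogenized in 0.5 N HCl, then centrifuged. cGMP in the supernatant measured by enzyme immunoassay. Unbound brain concentration taken from satellite animals. Dose-response and time-course data combined, and a linear Cbu–cGMP model fitted. The Cbu E50 is the projected Cbu giving a 50% rise in cGMP. Statistics by one-way ANOVA with Fisher's PLSD, p<0.05.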

[10] = molecular target: Cytochrome P450 3A (Homo sapiens, UniProt P08684+P20815+Q9HB55+P24462); test: Time-dependant inhibition of recombinant human CYP3A; type: ADME; conditions: recombinant enzyme
[11] = molecular target: Cytochrome P450 2C19 (Homo sapiens, UniProt P33261); test: Time-dependant inhibition of recombinant human CYP2C19; type: ADME; conditions: recombinant enzyme
[12] = molecular target: Cytochrome P450 2C9 (Homo sapiens, UniProt P11712); test: Inhibition of recombinant human CYP2C9; type: ADME; conditions: recombinant enzyme
Chain of Cytochrome P450 2C9 (P11712 whole entry): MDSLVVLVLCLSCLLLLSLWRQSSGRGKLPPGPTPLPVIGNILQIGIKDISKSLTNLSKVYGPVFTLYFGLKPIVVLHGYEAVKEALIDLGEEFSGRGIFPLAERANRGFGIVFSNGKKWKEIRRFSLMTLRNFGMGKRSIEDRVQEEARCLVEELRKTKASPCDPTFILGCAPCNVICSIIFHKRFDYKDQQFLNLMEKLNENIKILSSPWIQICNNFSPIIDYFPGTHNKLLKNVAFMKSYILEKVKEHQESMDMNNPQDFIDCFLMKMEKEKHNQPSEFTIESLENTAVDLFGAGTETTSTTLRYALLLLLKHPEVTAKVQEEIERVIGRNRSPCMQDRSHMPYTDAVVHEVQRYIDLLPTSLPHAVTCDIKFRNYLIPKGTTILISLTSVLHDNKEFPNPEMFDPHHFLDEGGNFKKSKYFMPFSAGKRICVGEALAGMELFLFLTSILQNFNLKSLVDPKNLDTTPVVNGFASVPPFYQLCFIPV

Chain of Cytochrome P450 2C19 (P33261 whole entry): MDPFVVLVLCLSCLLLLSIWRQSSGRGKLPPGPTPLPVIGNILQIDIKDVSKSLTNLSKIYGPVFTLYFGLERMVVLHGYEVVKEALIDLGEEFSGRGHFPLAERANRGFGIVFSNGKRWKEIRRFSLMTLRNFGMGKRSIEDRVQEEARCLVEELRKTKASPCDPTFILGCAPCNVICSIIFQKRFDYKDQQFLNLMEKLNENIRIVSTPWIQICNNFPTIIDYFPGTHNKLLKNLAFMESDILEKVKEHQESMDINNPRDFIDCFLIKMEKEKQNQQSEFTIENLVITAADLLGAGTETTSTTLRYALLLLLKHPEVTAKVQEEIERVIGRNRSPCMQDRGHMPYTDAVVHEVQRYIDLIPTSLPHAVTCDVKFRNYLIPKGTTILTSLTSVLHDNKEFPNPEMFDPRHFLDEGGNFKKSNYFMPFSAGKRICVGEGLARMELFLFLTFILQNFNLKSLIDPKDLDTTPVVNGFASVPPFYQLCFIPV

- inhibition (INH) [1]: Not Active
- Drug metabolism [3]: Metabolite_Detected
- Kp uu [4]: 0.58
- Ki [6]: 4.2 nM
- Vd [7]: 2.89 L/kg
- TDI [10]: Not Active
- TDI [11]: Not Active
- inhibition (INH) [12]: Not Active
SMILES: Cc1nc(-c2cnn(C)c2-c2ccc(C(F)(F)F)cn2)c2c(N3CCC3)ncnn12 [PF-05180999]
- Activity [2]: 0.63%
- Activity [5]: inactive
- Activity [8]: Dose-dependent effect
- Activity [9]: 0.51%
